Results published in ChEMBL document CHEMBL1145840, “Identification of (3R)-7-hydroxy-N-((1S)-1-[[(3R,4R)-4-(3-hydroxyphenyl)- 3,4-dimethyl-1-piperidinyl]methyl]-2-methylpropyl)-1,2,3,4-tetrahydro- 3-isoquinolinecarboxamide as a novel potent and selective opioid kappa receptor antagonist” (J Med Chem, 2003).
“And” between values parts separate entries of the source, which are not always exact repeats. Equal values may be shown once.

Tests used:
[1] = target: Mu-type opioid receptor (Cavia porcellus) (UniProt P97266); assay: Antagonistic activity against DAMGO and guinea pig caudate Opioid receptor mu 1 in [35S]GTP-gamma-S, assay; assay type: functional
How it was run: (§1)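 Agonist-stimulated binding was run with varying drug concentrations, 3 h at 25 °C, then filtration and scintillation counting. Nonspecific binding was taken with 10 µM GTPγS. Three experiments were pooled and fit by nonlinear least squares to give Ke.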

[2] = target: Kappa-type opioid receptor (Cavia porcellus) (UniProt P41144); assay: Inhibition of U69,593 antagonistic activity in [35S]GTP-gamma-S, assay against guinea pig Opioid receptor kappa 1; assay type: functional; how it was run: as §1
[3] = target: Delta-type opioid receptor (Rattus norvegicus, UniProt P33533); assay: Inhibition of [3H]-DADLE binding to Opioid receptor delta 1 of rat brain tissue
How it was run: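 Rat brain membranes prepared daily, labelled with 2 nM [3H]DADLE. Incubation 2 h at 25 °C in 50 mM Tris-HCl pH 7.4 with 100 mM choline chloride, 3 mM MnCl2, 100 nM DAMGO to block mu sites, and protease inhibitors. Nonspecific binding was taken with 20 µM levallorphan. Radioligand was displaced by 8-10 drug concentrations. Ki came from IC50 via Cheng–Prusoff, from two pooled experiments.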

[4] = target: Kappa-type opioid receptor (Cavia porcellus, UniProt P41144); assay: Inhibition of [3H]U-69593 binding to Opioid receptor kappa 1 of guinea pig brain
How it was run: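 Guinea pig brain membranes prepared daily, labelled with 2 nM [3H]U69,593. Incubation 2 h at 25 °C in 50 mM Tris-HCl pH 7.4 with 1 µg/mL captopril and protease inhibitors. Nonspecific binding was taken with 1 µM U69,593. Radioligand was displaced by 8-10 drug concentrations. Ki came from IC50 via IC50/(1+[L]/Kd), from two pooled experiments.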

[5] = target: Mu-type opioid receptor (Rattus norvegicus, UniProt P33535); assay: Inhibition of [3H]DAMGO binding to Opioid receptor mu 1 of rat brain tissue
How it was run: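 Rat brain membranes prepared daily, labelled with [3H]DAMGO. Incubation 2 h at 25 °C in 50 mM Tris-HCl pH 7.4 with protease inhibitor cocktail. Nonspecific binding was taken with 20 µM levallorphan. Radioligand was displaced by 8-10 drug concentrations. IC50 was converted to Ki by IC50/(1+[L]/Kd), from two pooled experiments.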

[6] = target: T1, Mu-type opioid receptor (Homo sapiens, UniProt P35372); assay: Binding affinity towards human cloned Opioid receptor mu 1 using [3H]DAMGO
[7] = target: T2, Kappa-type opioid receptor (Homo sapiens, UniProt P41145); assay: Antagonistic activity against human cloned Opioid receptor kappa 1 using U69,593 in [35S]GTP-gamma-S, assay; assay type: functional
[8] = target: T2, Kappa-type opioid receptor; assay: Binding affinity towards human cloned Opioid receptor kappa 1 using [3H]U-69593
[9] = target: T1, Mu-type opioid receptor; assay: Antagonistic activity against human cloned Opioid receptor mu 1 using DAMGO in [35S]GTP-gamma-S, assay; assay type: functional
[10] = target: T3, Delta-type opioid receptor (Homo sapiens, UniProt P41143); assay: Binding affinity towards human cloned Opioid receptor delta 1 using [3H]Cl-DPDPE
[11] = target: T3, Delta-type opioid receptor; assay: (§2) Antagonistic activity against human cloned Opioid receptor delta 1 using DPDPE in [35S]GTP-gamma-S, assay; assay type: functional
[12] = target: T1, Mu-type opioid receptor
[13] = target: Opioid receptors; delta & kappa (Homo sapiens) (UniProt P41145+P41143); assay: Selectivity ratio of delta and kappa opioid receptor; assay type: protein assay
[14] = target: T1, Mu-type opioid receptor; assay: Antagonistic activity against human cloned Opioid receptor mu 1 using DPDPE in [35S]GTP-gamma-S, assay; assay type: functional; settings: read-out: pA2 (converted)
[15] = target: T2, Kappa-type opioid receptor; assay: Antagonistic activity against human cloned kOpioid receptor kappa 1 using U69,593 in [35S]GTP-gamma-S, assay; assay type: functional; settings: read-out: pA2 (converted)
How it was run: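 Membranes from CHO cells transfected with cloned human κ opioid receptor. Antagonism is measured as inhibition of U69,593-stimulated [35S]GTPγS binding and expressed as a Ke value.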

[16] = target: Opioid receptors; mu & kappa (Homo sapiens) (UniProt P41145+P35372); assay: Selectivity ratio of mu and kappa opioid receptor; assay type: protein assay
[17] = target: T3, Delta-type opioid receptor; assay: as §2; assay type: functional; settings: read-out: pA2 (converted)

T1 sequence (P35372 whole entry): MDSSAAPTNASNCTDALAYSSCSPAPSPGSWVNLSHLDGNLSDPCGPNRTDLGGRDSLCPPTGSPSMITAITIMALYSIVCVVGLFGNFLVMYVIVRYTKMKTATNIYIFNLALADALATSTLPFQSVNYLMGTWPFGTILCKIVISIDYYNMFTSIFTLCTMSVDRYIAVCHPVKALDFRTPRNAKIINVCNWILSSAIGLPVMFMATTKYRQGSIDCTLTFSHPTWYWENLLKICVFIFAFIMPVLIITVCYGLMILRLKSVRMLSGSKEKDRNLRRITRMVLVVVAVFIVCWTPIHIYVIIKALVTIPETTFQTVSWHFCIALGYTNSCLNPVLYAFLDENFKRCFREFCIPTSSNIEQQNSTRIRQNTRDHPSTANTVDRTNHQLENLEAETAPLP
Sequence of Mu-type opioid receptor (Rattus norvegicus, UniProt P33535) (P33535 whole entry): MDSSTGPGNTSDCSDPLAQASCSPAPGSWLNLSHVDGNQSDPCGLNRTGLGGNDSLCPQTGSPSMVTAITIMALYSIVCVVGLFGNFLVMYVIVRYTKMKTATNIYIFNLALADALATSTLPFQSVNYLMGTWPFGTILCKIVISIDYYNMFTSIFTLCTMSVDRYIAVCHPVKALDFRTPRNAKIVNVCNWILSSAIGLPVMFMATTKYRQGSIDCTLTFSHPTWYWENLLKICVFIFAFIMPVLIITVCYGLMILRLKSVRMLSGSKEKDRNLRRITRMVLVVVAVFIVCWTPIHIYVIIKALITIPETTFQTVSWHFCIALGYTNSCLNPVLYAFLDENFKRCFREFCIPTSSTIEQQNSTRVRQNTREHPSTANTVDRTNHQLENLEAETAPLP
T3 sequence (P41143 whole entry): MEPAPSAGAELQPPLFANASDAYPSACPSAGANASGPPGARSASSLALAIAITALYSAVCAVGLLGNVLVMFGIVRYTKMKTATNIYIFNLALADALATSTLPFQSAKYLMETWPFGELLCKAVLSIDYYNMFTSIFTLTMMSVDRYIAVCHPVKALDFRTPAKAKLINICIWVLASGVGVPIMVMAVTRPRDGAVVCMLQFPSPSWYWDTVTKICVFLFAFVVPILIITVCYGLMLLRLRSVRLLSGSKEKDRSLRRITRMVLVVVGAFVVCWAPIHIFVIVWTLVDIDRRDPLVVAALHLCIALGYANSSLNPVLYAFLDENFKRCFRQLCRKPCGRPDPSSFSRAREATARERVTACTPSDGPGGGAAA
Sequence of Opioid receptors; delta & kappa (Homo sapiens) (P41143 whole entry, looked up): as the sequence (P41143 whole entry) above
Sequence of Opioid receptors; delta & kappa (Homo sapiens) (P41145 whole entry, looked up): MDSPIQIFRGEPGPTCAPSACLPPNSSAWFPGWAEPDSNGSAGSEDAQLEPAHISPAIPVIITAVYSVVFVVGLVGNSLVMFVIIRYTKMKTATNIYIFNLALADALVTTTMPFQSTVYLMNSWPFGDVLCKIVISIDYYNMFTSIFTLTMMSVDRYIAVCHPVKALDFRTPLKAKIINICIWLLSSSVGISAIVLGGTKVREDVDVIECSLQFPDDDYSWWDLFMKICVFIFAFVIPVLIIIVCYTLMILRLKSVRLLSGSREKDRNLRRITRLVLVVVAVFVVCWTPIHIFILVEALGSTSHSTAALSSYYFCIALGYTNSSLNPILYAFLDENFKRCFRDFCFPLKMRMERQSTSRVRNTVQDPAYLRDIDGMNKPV
Sequence of Delta-type opioid receptor (Rattus norvegicus, UniProt P33533) (P33533 whole entry): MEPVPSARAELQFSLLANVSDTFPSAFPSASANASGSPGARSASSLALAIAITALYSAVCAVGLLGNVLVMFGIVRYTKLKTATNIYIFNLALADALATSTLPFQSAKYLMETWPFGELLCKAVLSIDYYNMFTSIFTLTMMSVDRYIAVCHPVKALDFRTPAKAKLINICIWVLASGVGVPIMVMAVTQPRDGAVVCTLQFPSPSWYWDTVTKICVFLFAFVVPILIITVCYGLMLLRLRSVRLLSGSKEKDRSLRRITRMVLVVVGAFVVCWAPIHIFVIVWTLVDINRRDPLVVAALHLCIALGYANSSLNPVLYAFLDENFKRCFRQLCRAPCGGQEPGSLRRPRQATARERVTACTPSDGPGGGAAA
T2 sequence (P41145 whole entry): as the sequence (P41145 whole entry, looked up) above
Sequence of Kappa-type opioid receptor (Cavia porcellus) (P41144 whole entry): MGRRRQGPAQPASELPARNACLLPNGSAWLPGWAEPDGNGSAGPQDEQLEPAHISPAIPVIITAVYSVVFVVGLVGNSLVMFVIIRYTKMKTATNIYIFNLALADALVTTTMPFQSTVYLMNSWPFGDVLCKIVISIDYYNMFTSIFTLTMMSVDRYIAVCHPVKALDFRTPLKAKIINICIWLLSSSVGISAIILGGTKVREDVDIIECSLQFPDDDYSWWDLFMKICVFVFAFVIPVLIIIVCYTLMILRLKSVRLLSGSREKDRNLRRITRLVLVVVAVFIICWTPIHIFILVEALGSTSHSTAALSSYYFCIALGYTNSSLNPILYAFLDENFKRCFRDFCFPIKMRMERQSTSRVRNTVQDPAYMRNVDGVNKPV
Sequence of Kappa-type opioid receptor (Cavia porcellus, UniProt P41144) (P41144 whole entry): as above
Sequence of Mu-type opioid receptor (Cavia porcellus) (P97266 whole entry): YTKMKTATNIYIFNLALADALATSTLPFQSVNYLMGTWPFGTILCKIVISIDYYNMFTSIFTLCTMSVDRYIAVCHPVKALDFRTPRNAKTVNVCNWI
Sequence of Opioid receptors; mu & kappa (Homo sapiens) (P35372 whole entry, looked up): as the sequence (P35372 whole entry) above
Sequence of Opioid receptors; mu & kappa (Homo sapiens) (P41145 whole entry, looked up): as the sequence (P41145 whole entry, looked up) above

| SMILES | Ke [1] [nM] | Ke [2] [nM] | Ki [3] [nM] | Ki [4] [nM] | Ki [5] [nM] | Ke [7] [nM] | Ke [11] [nM] | other results |
| --- | --- | --- | --- | --- | --- | --- | --- | --- |
| CC(C)[C@@H](CN1CC[C@](C)(c2cccc(O)c2)[C@H](C)C1)NC(=O)[C@H]1Cc2ccc(O)cc2CN1 | 178 | 16.7 | 144 | 17.5 | 138 |  |  |  |
| CC(C)[C@@H](CN1CC[C@@](C)(c2cccc(O)c2)[C@@H](C)C1)NC(=O)[C@H]1Cc2ccccc2CN1 |  |  | > 4900 | 2.1 | 775 | 2.95 |  | Ki [6]: 33.1 nM; Ki [8]: 2.18 nM; Ke [9]: 8.38 nM; Ki [10]: 1090 nM |
| CC(C)[C@@H](CN1CC[C@@](C)(c2cccc(O)c2)[C@@H](C)C1)NC[C@H]1Cc2ccc(O)cc2CN1 | 12.8 | 0.2 | > 4900 | 0.63 |  | 0.14 | 427 | Ki [6]: 3.8 nM; Ki [8]: 1.82 nM; Ke [12]: 14.3 nM; Ki [10]: 83.6 nM |
| CC(C)[C@@H](CN1CC[C@@](C)(c2cccc(O)c2)[C@@H](C)C1)NC(=O)[C@@H](N)Cc1ccc(O)cc1 (stereo in doubt; form 2) [listing 1 of 2 here] |  |  | > 5050 | 16 | 633 |  |  |  |
| CC(C)[C@@H](CN1CC[C@@](C)(c2cccc(O)c2)[C@@H](C)C1)NC(=O)[C@H]1Cc2ccc(O)cc2CN1C(=O)CN(C)C | 29 | 0.16 | > 3400 | 15.5 | 164 | 1.1 | 299 | Ki [6]: 13.2 nM; Ki [8]: 16.2 nM; Ke [9]: 21.2 nM; Ki [10]: 175 nM |
| CC(C)[C@@H](CN1CC[C@@](C)(c2cccc(O)c2)[C@@H](C)C1)NC(=O)[C@@H](N)Cc1ccc(O)cc1 (stereo in doubt; form 2) [listing 2 of 2 here] | 16.5 | 30 |  |  |  |  |  |  |
| CC(C)[C@@H](CN1CC[C@@](C)(c2cccc(O)c2)[C@@H](C)C1)NC(=O)[C@@H](N)Cc1ccc(O)cc1 (stereo in doubt; form 1) [listing 1 of 2 here] |  |  | > 5050 | 20.4 | 208 |  |  |  |
| CC(=O)N1Cc2cc(O)ccc2C[C@@H]1C(=O)N[C@H](CN1CC[C@@](C)(c2cccc(O)c2)[C@@H](C)C1)C(C)C | 17.4 | 19.6 | > 4900 | 146 | 764 |  |  | Delta/kappa [13]: > 34 and 15 |
| CC(C)[C@@H](CN1CC[C@@](C)(c2cccc(O)c2)[C@@H](C)C1)NC(=O)[C@H]1Cc2ccc(O)cc2CN1 [JDTIC] | 2.16 | 0.02 | 301 |  | 3.73 | 0.01 | 79.3 | Ke [9]: 3.41 nM |
| Oc1ccc2c3c1O[C@H]1c4[nH]c5c(c4C[C@@]4(O)[C@@H](C2)N(CC2CC2)CC[C@]314)C[C@@]1(O)[C@H]2Cc3ccc(O)c4c3[C@@]1(CCN2CC1CC1)[C@H]5O4 |  |  |  |  |  |  | 4.4 |  |
| CC(C)[C@@H](CN1CC[C@@](C)(c2cccc(O)c2)[C@@H](C)C1)NC(=O)[C@@H]1Cc2ccc(O)cc2CN1 | 11 | 4.2 | > 4900 | 9.8 | 596 |  |  |  |
| CC(C)[C@@H](CN1CC[C@@](C)(c2cccc(O)c2)[C@@H](C)C1)NC(=O)[C@H]1Cc2ccc(O)cc2CN1C | 12.7 | 0.37 | 616 | 0.053 | 37 | 0.1 | 120 | Ki [6]: 8.86 nM; Ki [8]: 1.01 nM; Ke [9]: 8.92 nM; Ki [10]: 118 nM |
| CC(C)[C@@H](CN1CC[C@@](C)(c2cccc(O)c2)[C@@H](C)C1)NC(=O)[C@@H](N)Cc1ccc(O)cc1 (stereo in doubt; form 1) [listing 2 of 2 here] | 12 | 44.6 |  |  |  |  |  |  |
| N=C(N)Nc1ccc2[nH]c3c(c2c1)C[C@@]1(O)[C@H]2Cc4ccc(O)c5c4[C@@]1(CCN2CC1CC1)[C@H]3O5 [GUANIDINONALTRINDOLE] |  |  | 70 | 0.18 | 36.9 |  |  | Kb [14]: 3.24 nM; Kb [15]: 0.0398 nM; Mu/kappa ratio [16]: 206; Kb [17]: 15.5 nM; Delta/kappa [13]: 389 |
